What is called IC50 is the concentration that inhibits the measured activity by half. By CC50 is commonly meant the concentration giving 50% cytotoxicity. High values mean lower toxicity to the cells, low ones greater toxicity to the cells.

This note sets out measurements from ChEMBL document CHEMBL1641440, “Virtual screening based identification of novel small-molecule inhibitors targeted to the HIV-1 capsid” (Bioorg Med Chem, 2011).

In data set [1] the test system is Human immunodeficiency virus 1. Put plainly: Antiviral activity against HIV1 3B infected in human MT2 cells assessed as inhibition of viral p24 antigen production after 4 days by ELISA. The format is functional, organism-based. The note with it: Human immunodeficiency virus 1, 3B, MT2, 96 h. In a few lines:
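MT-2 cells (1 × 10^4) infected with HIV-1 IIIB at 100 TCID50 (0.01 MOI) in RPMI 1640/10% FBS with graded inhibitor concentrations overnight; medium then replaced with fresh medium containing freshly prepared compound. On day 4 supernatant mixed 1:1 with 5% Triton X-100 and p24 measured by ELISA; IC50 = concentration giving 50% reduction in p24 production. Mean ± SD.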

The test system of the next data set is MT2. Put plainly: Cytotoxicity against human MT2 cells after 4 days by XTT assay. The data set is classed as cell-based. Particulars: mt2, 96 h. In short, it runs like this: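 XTT assay run in parallel with the MT-2 antiviral assay, with medium in place of virus. Graded compound added to an equal volume of MT-2 cells (1 × 10^5 cells/mL), 37 °C for 4 days. Formazan read at 450 nm (reference 620 nm) 4 h after XTT addition; CC50 = concentration giving 50% cytotoxicity.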

Data set [2] deals with Human immunodeficiency virus 1. Particulars: 3B, MT2, 1 ug/mL.

Calls of active or inactive are those of the source. The rule behind the calls is not given here. Some results are limits rather than exact numbers.

Consider `Cc1ccc2[nH]c(=O)c(CN(CC3CCCO3)C(=O)c3ccc(Cl)cc3)cc2c1` (configuration not stated), for which the IC50 in data set [1] was greater than 38.9 µM.
As to `COc1ccc2[nH]c(=O)c(CN(Cc3ccco3)C(=O)c3ccc(Br)cc3)cc2c1`, in data set [1], the half-maximal inhibitory concentration (IC50) is greater than 13 µM.
For the molecule `Cc1ccc2[nH]c(=O)c(CN(Cc3ccco3)C(=O)c3ccc(Cl)c(N4CCCCC4)c3)cc2c1`, the CC50 in the data set on MT2 was greater than 20.4 µM. Besides, the half-inhibitory concentration (IC50) in data set [1] is 7.1 µM.
As to `Cc1ccc2[nH]c(=O)c(CN(Cc3ccco3)C(=O)c3ccc(F)c(Cl)c3)cc2c1`, in the data set with MT2, the cytotoxic concentration (CC50) is greater than 23.5 µM. Further, in data set [1], the half-maximal inhibitory concentration (IC50) amounted to 8.2 µM.
`Cc1ccc2[nH]c(=O)c(CN(Cc3ccco3)C(=O)c3ccc(F)c(F)c3)cc2c1` registered a 50% cytotoxic concentration (CC50) in the data set with MT2 greater than 24.5 µM. Further, the half-inhibitory concentration (IC50) in data set [1] came to 4.7 µM.
Consider `Cc1ccc2[nH]c(=O)c(CN(Cc3ccco3)C(=O)c3cccnc3)cc2c1`, for which the IC50 in data set [1] was greater than 16.7 µM.
Turning to `Cc1cccc2cc(CN(Cc3ccccc3)C(=O)c3cccc(Cl)c3)c(=O)[nH]c12`, the CC50 with MT2 is greater than 60 µM. Moreover, in data set [1], the 50% inhibitory concentration (IC50) was found to be 3.59 µM.
For `c1cc(CN2CCCNCCNCCCNCC2)ccc1CN1CCCNCCNCCCNCC1`, the inhibition entry in data set [2] is “Active”.
As to `CCc1ccc2[nH]c(=O)c(CN(Cc3ccco3)C(=O)c3ccccc3)cc2c1`, the IC50 in data set [1] was greater than 13.9 µM.
`Cc1ccc2[nH]c(=O)c(CN(Cc3cccs3)C(=O)c3cccs3)cc2c1` gave a CC50 with MT2 greater than 64 µM. Besides, the half-inhibitory concentration (IC50) in data set [1] was 11.8 µM.
Consider `Cc1ccc2cc(CN(Cc3ccco3)C(=O)c3ccc(C(C)(C)C)cc3)c(=O)[nH]c2c1`, for which, in data set [1], the IC50 is greater than 14.6 µM.
For the molecule `Cc1ccc2cc(CN(Cc3ccco3)C(=O)c3cccc(F)c3)c(=O)[nH]c2c1`, the half-maximal cytotoxic concentration (CC50) with MT2 is greater than 51.2 µM. For the same molecule, the IC50 in data set [1] is 12.4 µM.
Regarding `Cc1ccc2cc(CN(Cc3ccco3)C(=O)c3ccccc3)c(=O)[nH]c2c1`, the concentration for half-maximal inhibition (IC50) in data set [1] is greater than 16.8 µM.
In the case of `Cc1ccc2[nH]c(=O)c(CN(Cc3ccco3)C(=O)c3ccc(N(C)C)cc3)cc2c1`, the half-maximal inhibitory concentration (IC50) in data set [1] is greater than 24.1 µM.
For the molecule `Cc1ccc2[nH]c(=O)c(CN(Cc3ccco3)C(=O)c3ccc(F)cc3)cc2c1`, in data set [1], the IC50 was greater than 25.6 µM.
On to `Cc1ccc2[nH]c(=O)c(CN(Cc3ccco3)C(=O)c3ccc(Cl)c(Cl)c3)cc2c1`, for which, in the data set with MT2, the 50% cytotoxic concentration (CC50) is 70.7 µM. Besides, in data set [1], the IC50 worked out at 9.2 µM.
As to `Cc1ccc2[nH]c(=O)c(CN(Cc3ccc(Cl)cc3)C(=O)c3cn4cccc(C)c4n3)cc2c1`, the 50% cytotoxic concentration (CC50) with MT2 worked out at 44.5 µM. In addition, the IC50 in data set [1] is 9.27 µM.
`Cc1ccc2[nH]c(=O)c(CN(Cc3ccco3)C(=O)CN3CCN(C)CC3)cc2c1`: the IC50 in data set [1] is greater than 24.5 µM.
With `Cc1cccc2cc(CN(Cc3ccco3)C(=O)c3ccccc3F)c(=O)[nH]c12`, the CC50 with MT2 is greater than 64 µM. Besides, the IC50 in data set [1] is 7.25 µM.
Turning to `Cc1ccc2[nH]c(=O)c(CN(Cc3ccco3)C(=O)c3ccc(Cl)c(O)c3)cc2c1`, the half-maximal inhibitory concentration (IC50) in data set [1] is greater than 23.6 µM.
With `Cc1ccc2[nH]c(=O)c(CN(Cc3ccccc3)C(=O)c3ccco3)cc2c1`, in the data set with MT2, the CC50 is greater than 67.1 µM. In addition, the half-inhibitory concentration (IC50) in data set [1] was 3.09 µM.
As to `Cc1ccccc1C(=O)N(Cc1ccco1)Cc1cc2cccc(C)c2[nH]c1=O`, the 50% cytotoxic concentration (CC50) in the data set with MT2 was greater than 64.7 µM. The IC50 in data set [1] came to 4.23 µM.
In the data set on MT2, `Cc1ccc2[nH]c(=O)c(CN(Cc3ccco3)C(=O)c3ccccc3)cc2c1` registered a CC50 greater than 67.1 µM. The concentration for half-maximal inhibition (IC50) in data set [1] turned out to be 9.28 µM.
In the data set with MT2, `Cc1cccc2cc(CN(Cc3ccco3)C(=O)c3cccs3)c(O)nc12` gave a CC50 greater than 66.1 µM. The IC50 in data set [1] is greater than 16.5 µM.
In the case of `COc1ccc2nc(O)c(CN(Cc3ccco3)C(=O)c3ccccc3)cc2c1`, the 50% inhibitory concentration (IC50) in data set [1] is greater than 25.7 µM.
With `CCc1ccc2[nH]c(=O)c(CN(Cc3ccco3)C(=O)c3cccs3)cc2c1`, the 50% cytotoxic concentration (CC50) in the data set with MT2 is greater than 127 µM. For the same molecule, the IC50 in data set [1] worked out at 12.3 µM.
In the data set on MT2, `COc1ccc2[nH]c(=O)c(CN(Cc3ccco3)C(=O)c3ccc(C)cc3)cc2c1` came in with a CC50 greater than 31 µM. For the same molecule, the IC50 in data set [1] was 7.87 µM.
Consider `Cc1ccc2[nH]c(=O)c(CN(Cc3ccco3)C(=O)c3ccc(C#N)cc3)cc2c1`, for which the IC50 in data set [1] is greater than 25.2 µM.
For `Cc1ccc2[nH]c(=O)c(CN(Cc3ccco3)C(=O)c3ccc(Br)cc3)cc2c1`, the CC50 in the data set on MT2 was greater than 55.4 µM. Further, the IC50 in data set [1] is 2.16 µM.
Consider `COc1ccc(C(=O)N(Cc2ccco2)Cc2cc3ccc(C)cc3[nH]c2=O)cc1`, for which the IC50 in data set [1] was greater than 15 µM.
For the molecule `Cc1ccc2[nH]c(=O)c(CN(Cc3ccco3)C(=O)c3cnn(C)c3)cc2c1`, the IC50 in data set [1] was greater than 26.6 µM.
Regarding `Cc1ccc2[nH]c(=O)c(CN(Cc3ccco3)C(=O)c3cc(Cl)c(O)c(Cl)c3)cc2c1`, in data set [1], the IC50 was greater than 21.9 µM.
Regarding `Cc1ccc2[nH]c(=O)c(CN(Cc3cccs3)C(=O)c3ccccc3)cc2c1`, in data set [1], the IC50 was greater than 12.9 µM.
In the data set with MT2, `Cc1cc(=O)n2c3ccccc3n(C[C@H](O)CN3CCOCC3)c2c1C#N` registered a CC50 greater than 34.1 µM. Moreover, in data set [1], the IC50 turned out to be 30 µM.
As for `Cc1ccc2[nH]c(=O)c(CN(Cc3ccco3)C(=O)c3ccc(O)c(Cl)c3)cc2c1`, the IC50 in data set [1] was greater than 23.6 µM.
The same measure, in the same setting: under `Cc1ccc2[nH]c(=O)c(CN(Cc3ccco3)C(=O)C(F)(F)F)cc2c1` stands greater than 27.5 µM.
`Cc1ccc2[nH]c(=O)c(CN(Cc3ccc4c(c3)OCO4)C(=O)c3ccccc3)cc2c1` yielded a 50% cytotoxic concentration (CC50) in the data set with MT2 greater than 117 µM. Besides, in data set [1], the IC50 is 5.8 µM.
`CCOc1ccc(C(=O)N(Cc2cccs2)Cc2cc3cc(C)ccc3[nH]c2=O)cc1` displayed a 50% cytotoxic concentration (CC50) in the data set on MT2 of 12.7 µM. In addition, the IC50 in data set [1] is 5 µM.
Consider `COc1ccc2[nH]c(=O)c(CN(Cc3cccs3)C(=O)c3cccc(C)c3)cc2c1`, for which the CC50 in the data set with MT2 came to 25 µM. Besides, in data set [1], the IC50 worked out at 7.9 µM.
`Cc1ccc2[nH]c(=O)c(CN(Cc3cccs3)C(=O)C3CCCCC3)cc2c1`: in the data set with MT2, the CC50 was greater than 63.4 µM. For the same molecule, the IC50 in data set [1] amounted to 11.7 µM.
For `Cc1ccc(C(=O)N(Cc2ccco2)Cc2cc3ccc(C)cc3[nH]c2=O)cc1`, the IC50 in data set [1] was greater than 16.2 µM.
The molecule `Cc1ccc(C(=O)N(Cc2ccco2)Cc2cc3cccc(C)c3[nH]c2=O)cc1` registered a CC50 in the data set on MT2 of 9.2 µM. In addition, the 50% inhibitory concentration (IC50) in data set [1] is 2.67 µM.
The corresponding values for `Cc1cccc2cc(CN(Cc3ccco3)C(=O)c3ccccc3)c(=O)[nH]c12` are greater than 67.1 µM and 4.02 µM.
The like results for `Cc1ccc(CN(Cc2cc3cc(C)ccc3[nH]c2=O)C(=O)c2ccco2)cc1` were, in that order, greater than 19.8 µM and 6.4 µM.
The corresponding values for `COc1ccc2[nH]c(=O)c(CN(Cc3cccs3)C(=O)C3CCCCC3)cc2c1` are greater than 48 µM and 6.1 µM.
As for `Cc1ccc2[nH]c(=O)c(CN(Cc3ccco3)C(=O)c3ccc(S(N)(=O)=O)cc3)cc2c1`, the IC50 in data set [1] was greater than 22.1 µM.
As for `COc1ccc(C(=O)N(Cc2ccco2)Cc2cc3cc(C)ccc3[nH]c2=O)cn1`, the IC50 in data set [1] is greater than 24.8 µM.
